Assay: Toxicity liver stage against HepG2, at 10uM
Format: cell-based
Parameters: test concentration 10 uM, cell line HepG2-A16-CD81EGFP
Settings: human, HepG2-A16-CD81EGFP cells; read-out: INHIBITION
In short: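 Uninfected HepG2-A16-CD81EGFP cells, 3 × 10^3 per well, 1536-well, plated on prespotted compound at 10 μM final, parasite-free screening media added to match infected plates; puromycin 10 μM positive, DMSO 0.5% negative; run in parallel with 48 h PbLuc assay at 37 °C, 5% CO2; viability by CellTiter-Glo luminescence, normalized to controls.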

In the case of `CSc1ccc(C(=O)C2CCCN(C(=O)Cn3cnnn3)C2)cc1` (stereo not given), the cytotoxicity at 10 µM is reported as -1.57%.
Work on `CC(=O)NC[C@H]1OC[C@@H](NC2CCC(F)(F)CC2)[C@@H]1O` yielded a cytotoxicity at 10 µM of -8.57%.
`O=c1c(NCCOCCO)c(N2CCN(c3ccccc3)CC2)c1=O` showed a cytotoxicity at 10 µM of -5.64%.
In the case of `Cn1ccc2c(NC(=O)Cn3ncc4c(c3=O)CCCCC4)cccc21`, the cytotoxicity at 10 µM is reported as 3.89%.
Compound `O=C1CCC(c2ccc(Cl)cc2)=NN1CN1CCSCC1` has a cytotoxicity at 10 µM of 34.4%.
`COc1ccc(S(=O)(=O)NCC(O)c2sccc2C)cc1C` (stereo not given) showed a cytotoxicity at 10 µM of 1.69%.
For `CCCN(CCC)c1ncc(S(=O)(=O)c2cccc(C)c2)c(N)n1`, the cytotoxicity at 10 µM was 11%.
`COc1cccc(-c2nc(C)c(C(=O)NC(CO)CCSC)s2)c1` (stereo not given) showed a cytotoxicity at 10 µM of -7.71%.
With `CC(=O)N1CCN(C(=O)c2cc(-n3cnnn3)ccc2Cl)CC1` the cytotoxicity at 10 µM was 8.32%.
`c1ccc(OCC2CC3(CCN(Cc4ccncc4)CC3)CO2)nc1` (stereo not given) gave a cytotoxicity at 10 µM of -12.5%.
Work on `CSCc1cccc(S(=O)(=O)N2CCSCC2)c1` yielded a cytotoxicity at 10 µM of 14.3%.
In the case of `CC1(C(=O)NCCCOc2ccccc2F)CC(=O)N2C=CC=CC2=N1` (stereo not given), the cytotoxicity at 10 µM is reported as 2.28%.
`CC1CCc2n[nH]c(C(=O)NCCCc3ccco3)c2C1` (stereo not given) gave a cytotoxicity at 10 µM of -23.2%.
Compound `Cc1cnc(C2(C)CCN(Cc3csc(C)n3)CC2)s1` has a cytotoxicity at 10 µM of -16.1%.
With `COCC(=O)N1CC(c2ccnc(Nc3ccc(C)cn3)n2)C1` the cytotoxicity at 10 µM was -30.9%.
Work on `CCC(=O)N1CCC(Cc2ccccc2-c2ccncc2)(C(=O)NC)C1` (stereo not given) yielded a cytotoxicity at 10 µM of -16%.
In the case of `Cc1nc(Nc2nnc(C)s2)cc(C2CCCN2S(C)(=O)=O)n1` (stereo not given), the cytotoxicity at 10 µM is reported as -11.9%.
In the case of `Cc1ncncc1C(=O)N1CCC(O)(CN(C)Cc2ccc(F)cc2)C1` (stereo not given), the cytotoxicity at 10 µM is reported as -7.16%.
Work on `c1cnc2[nH]c(C3CCNCC3)c(CN3CCOCC3)c2c1` yielded a cytotoxicity at 10 µM of 1.82%.
For `CCn1cc(CN2CCC(O)(Cn3nc(C)ccc3=O)CC2)cn1`, the cytotoxicity at 10 µM was -22.3%.
Compound `OC1(CNc2ccc(F)cc2)CCNCC1` has a cytotoxicity at 10 µM of 2.4%.
`COc1ccc(F)cc1C(=O)N1CCn2c(nnc2C(F)(F)F)C1` gave a cytotoxicity at 10 µM of -7.61%.
In the case of `COC(=O)CNC(=O)C(C(C)C)n1cnc2cc(F)c(F)cc21` (stereo not given), the cytotoxicity at 10 µM is reported as 2.76%.
With `CC(C)c1nc(C2CCCN(C(=O)CN3CCCNC3=O)C2)no1` (stereo not given) the cytotoxicity at 10 µM was -4.1%.
In the case of `CCc1nc2c(s1)C(N(C)C(C)=O)CCC2` (stereo not given), the cytotoxicity at 10 µM is reported as -11.6%.
Work on `CC(CNC(=O)N1CCN(c2ncccn2)CC1)Cc1cccs1` (stereo not given) yielded a cytotoxicity at 10 µM of -7.9%.
Compound `CC(=O)N1CCCN(C(C)C(=O)Nc2ccnn2C(C)C)CC1` (stereo not given) has a cytotoxicity at 10 µM of -6.22%.
For `Cc1cn2c(n1)CCC(NC(=O)CCOc1cccc(F)c1)C2` (stereo not given), the cytotoxicity at 10 µM was -3.42%.
For `O=C(c1cccc(Cl)c1Cl)N1CCN(CC(O)Cn2cccn2)CC1` (stereo not given), the cytotoxicity at 10 µM was -14.3%.
In the case of `CC(C)Cc1nc(CS(=O)(=O)c2ccccc2)no1`, the cytotoxicity at 10 µM is reported as 9.52%.
`CCc1ccc(C(=O)NC(C)c2ccc(S(C)(=O)=O)c(F)c2)o1` (stereo not given) showed a cytotoxicity at 10 µM of 17.2%.
`CC(CN1CCOCC1)OC(=O)c1cccc2cn[nH]c12` (stereo not given) gave a cytotoxicity at 10 µM of -1.08%.
For `CC(C)CSCCCNC(=O)C1CCOCC1`, the cytotoxicity at 10 µM was -3.65%.
With `Cc1sc(CN)nc1-c1ccccc1` the cytotoxicity at 10 µM was -2.85%.
For `COc1cccc([C@@H](C)n2ccnc2-c2cc3n(n2)CCNC3)c1`, the cytotoxicity at 10 µM was 3.09%.
In the case of `O=C(NC1CCCNC1=O)c1ccc2nc(-c3ccc(F)cc3)cn2c1` (stereo not given), the cytotoxicity at 10 µM is reported as 8.8%.
In the case of `CCN(Cc1cnn(C)c1)C[C@H]1CC[C@@H](Cc2ccc(C#N)cc2)O1`, the cytotoxicity at 10 µM is reported as 5.78%.
In the case of `Cc1nn2c(NCC(N)=O)cc(-c3ccccc3)nc2c1C`, the cytotoxicity at 10 µM is reported as -10.5%.
`Cc1ccc(N2C[C@H](O)[C@@H](N3CCN(c4ccccn4)CC3)C2)nn1` gave a cytotoxicity at 10 µM of -0.442%.
Work on `COc1ccccc1N1CCN(C(=O)CCn2ccnc2C)CC1(C)C` yielded a cytotoxicity at 10 µM of -26.7%.
In the case of `CC(O)CN1CCc2onc(C(c3ccccc3)c3ccccc3)c2C1` (stereo not given), the cytotoxicity at 10 µM is reported as -1.49%.
With `Cc1nc(C)n(C2CCCN(C(=O)c3ccc(F)c(F)c3)C2)n1` (stereo not given) the cytotoxicity at 10 µM was -11.9%.
Compound `Cc1cc2n(n1)CC(CNCc1ccc(-n3cccn3)cc1)CN2` (stereo not given) has a cytotoxicity at 10 µM of -2.95%.
With `COCCN1CC[C@@H](O)[C@@H]1Cc1ccccc1` the cytotoxicity at 10 µM was 3.67%.
`O=C(c1ccccn1)N1C[C@H]2CC[C@@H](C1)N(C(=O)CCC(F)(F)F)C2` gave a cytotoxicity at 10 µM of 4.37%.
